# Source: PubChem BioAssay
# In the library only some 6.8% were active in any assay of this set; here they are far more common.
# HSF1 inhib – HSF1 inhibitors in luciferase reporter cells, primary screen, cell-based, NIH3T3, luminescence. activity change, negative = inhibition, % at 7.5 µM (by protocol). NIH3T3-HGL HSE-luciferase, MG132-induced, luminescence 8 h; active compounds read low. AID 2098, 2009. 0.77% of 300,000 active;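 active = more than half of replicate wells show activity change below -50%, luminescence cut by over half; inconclusive = some wells, but at most half, below -50%; inactive = no replicate well below -50%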;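 also: luciferase reports HSF-1 transcriptional activity via heat shock element; 0% = median of DMSO wells and -100% = zero luminescence signal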
# PHOSPHO1 block – PubChem AID 1565; Phosphoethanolamine/phosphocholine phosphatase (Homo sapiens), Q8TCT1; recombinant PHOSPHO1, absorbance phosphatase assay; inhibition, % at 13.3 µM; 1.1% of 290,000 active; in the data active = inhibition above about 60%
# Target sequence (Q8TCT1 whole entry, looked up): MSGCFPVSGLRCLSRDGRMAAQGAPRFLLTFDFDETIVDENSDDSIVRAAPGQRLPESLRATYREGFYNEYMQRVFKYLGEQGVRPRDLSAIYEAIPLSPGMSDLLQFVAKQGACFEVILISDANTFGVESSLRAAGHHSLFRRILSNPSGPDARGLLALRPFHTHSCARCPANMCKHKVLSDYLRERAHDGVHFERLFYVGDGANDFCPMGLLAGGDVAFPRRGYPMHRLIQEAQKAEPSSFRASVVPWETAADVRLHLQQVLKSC
# HSF-1 act – HSF-1 activators, primary screen, NIH3T3-HGL cells, MG132 stress, luminescence, single point. NIH3T3-HGL HSF-1 luciferase reporter, 8 h; 100% = twice DMSO control signal. activation, % at 9 µM. 1.7% of 300,000 active. AID 504408, 2011;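 active = mean replicate activation of at least 50% with a set share of replicates each reaching 50%; inconclusive = only one of those two conditions met; inactive = mean below 50% and too few replicates reaching it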;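 also: 0% = median of the neutral control wells and 100% = twice that signal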
# AI-2 QS mod – Vibrio harveyi AI-2 quorum sensing modulators, primary screen, JMH597 strain, luminescence/OD600 ratio. 0.4% of 300,000 active. activity change, % at 7.5 µM. Vibrio harveyi JMH597 AI-2 luminescence/OD600 ratio, 9 h; active compounds read low; strain lacks LuxN and CqsS sensors; 0 = neutral-control median; in the data active = activity change below about -75%, passing the limit was not always enough; inconclusive = no clear call, values can overlap the other calls;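 also: luminescence divided by OD600 gain over 9 h not by final OD600 alone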
# HCV core dimer – inhibitors of HCV core protein dimerization, primary screen, biochemical, TR-FRET, high-throughput; TR-FRET GST/Flag-core106 dimerization, 1536-well; inhibition, % at 5 µM; 0.33% of 300,000 active;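 active = inhibition above the mean of all tested compounds plus 3 SD, set per screening campaign, cut at about 45% in these data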
#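 Assay system: GST-tagged and Flag-tagged HCV core protein residues 1-106 / Times: compound-protein-antibody incubation 4 h at 22.5 °C / Signal: time-resolved FRET, ex 340 nm, em 617 and 671 nm / Evaluation: % inhibition based on acceptor/donor emission ratio / Benchmarks: wells lacking GST-core106 and wells with excess unlabelled core106 / Repeats: singlicate, one well per compound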
# ALR inh – inhibitors of human ALR sulfhydryl oxidase, primary screen, biochemical, H2O2 detection, HRP-luminol luminescence, single point; purified ALR, DTT oxidation; FAD-linked sulfhydryl oxidase ALR (Homo sapiens), P55789; 3.8% of 290,000 active; AID 485317, 2010; inhibition, % (concentration not given with the values);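 active = mean replicate inhibition above about 79%, with every replicate also reaching it, limit read from the data; inconclusive = only one of the two criteria met; inactive = mean below limit and not every replicate reaching it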
# Target sequence (P55789 whole entry, looked up): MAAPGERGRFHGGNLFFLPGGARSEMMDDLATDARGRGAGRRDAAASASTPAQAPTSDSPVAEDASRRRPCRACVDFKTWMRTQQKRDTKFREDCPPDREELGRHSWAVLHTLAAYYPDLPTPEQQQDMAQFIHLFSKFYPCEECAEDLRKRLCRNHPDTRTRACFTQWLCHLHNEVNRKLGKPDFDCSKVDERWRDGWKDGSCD
# Starred values were filed as active, the others as inactive; ? = inconclusive; . = no result given.
SMILES,HSF1 inhib,PHOSPHO1 block,HSF-1 act,AI-2 QS mod,HCV core dimer,ALR inh
C=C(C)CN(CC)c1nc(N)c(C#N)c(CC#N)c1C#N,69.0,14.5,75.0*,34.1,-12.8,-9.4
COc1nccnc1NS(=O)(=O)c1ccc(NC(=S)NC(=O)c2cccc(F)c2)cc1,2.7,23.2,7.1,36.6,3.4,91.0*
CCN(CC)c1ccc2cc(NC(=O)CCC(=O)O)c(=O)oc2c1,2.0,7.0,19.6,30.5,-15.0,98.6*
O=C(Cc1ccccc1)Nc1ccccc1Oc1ccccc1,-3.1,-5.1,3.3,8.7,0.6,-34.1
O=Cc1c(SCCO)nc2ccccn2c1=O,11.9,-2.1,?,22.6,0.0,-9.7
CCOC(=O)c1c(C)c(C(=O)NCc2ccc3c(c2)OCO3)c(C)n1CC,-6.0,2.3,-1.3,25.1,1.9,-17.8
O=C(c1ccco1)N1CCN=C1SCc1ccccc1Cl,-5.3,-15.4,-5.3,11.0,0.8,99.1*
O=C(c1ccccc1)N1CCN(c2ncccn2)CC1,0.2,44.7,22.1,3.8,7.3,-12.4
Cc1cc(SCc2ccccc2C)nc(=O)[nH]1,-2.5,31.3,10.0,14.8,2.9,28.6
Cc1cc(C)nc(SCC(=O)c2ccc(F)cc2)n1,-3.7,27.3,6.8,.,-0.1,19.7
Cn1c(N)c(S(=O)(=O)N2CCN(c3ccccc3Cl)CC2)c(=O)n(C)c1=O,-6.5,47.9,-2.7,17.2,10.9,-19.2
C/C(=N\NC(=O)c1cccc(S(=O)(=O)N2CCOCC2)c1)c1cc2ccccc2o1,14.5,29.8,11.2,32.9,0.5,-3.3
CC(=O)N1CSCC1C(=O)NNS(=O)(=O)c1cccc(C(F)(F)F)c1 (configuration not stated),19.3,35.7,74.8*,5.9,1.1,-2.5
CCOc1ccc(C(=O)N(Cc2ccc(OC)cc2)Cc2cc3cc(OC)ccc3[nH]c2=O)cc1,39.6,-15.3,64.8*,24.1,10.7,-13.8
COc1ccc(/C=C2\CN(Cc3ccccc3)C/C(=C\c3ccc(OC)cc3OC)C2=O)c(OC)c1,-47.5,-4.6,-49.5,44.2,48.7*,-35.9
Cc1ccnc(SCC(=O)c2ccc(Br)s2)n1,6.7,11.9,14.7,7.8,-2.2,84.9*
COc1ccccc1/C=C(/CC(=O)NCc1ccc2c(c1)OCO2)c1nc2ccccc2s1,4.5,-17.2,2.3,0.9,44.9,-2.9
O=C(Nc1ccc(C(F)(F)F)cc1)c1csc(-c2ccncc2)n1,-3.1,64.3*,3.1,1.0,1.1,-11.9
C=CCCC(=O)Nc1nc(C)c(-c2csc(Nc3ccccc3OC)n2)s1,-39.0,76.8*,-52.3,2.8,-12.0,-6.9
BrC(=C\c1ccccc1)/C=N/Nc1nc(N2CCOCC2)nc(N2CCOCC2)n1,7.9,-18.2,7.9,1.9,-3.1,0.5
COC(=O)c1cc2occc2n1Cc1c(F)cccc1Cl,.,37.5,.,.,.,.
N#CC1=C(N)Oc2c(ccc3ccccc23)C1c1cccs1 (configuration not stated),21.5,92.7*,35.4,3.1,18.2,-22.0
CC(NC(=O)c1ccccc1Br)c1nnc(SCC(=O)NC2=NCCS2)n1C (configuration not stated),0.3,31.9,11.1,64.0,-1.8,2.7
Cc1c(O)ccc2c(CC(=O)N[C@@H](Cc3ccc(O)cc3)C(=O)O)cc(=O)oc12,-70.0*,19.5,-77.2,-2.5,.,53.2
Cc1ccc(NC(=O)CN2C(=O)N/C(=C/c3cccn3-c3ccc(C(=O)O)cc3)C2=O)cc1,.,-10.7,.,.,-34.8,97.0*
SMILES,HSF1 inhib,PHOSPHO1 block,HSF-1 act,AI-2 QS mod,HCV core dimer,ALR inh
Cc1ccc(NC(=O)COc2ccc(CCO)cc2-n2nc3ccccc3n2)cc1C,-8.2,-3.4,-9.5,-8.8,-13.1,.
Cn1cc(/C=C/C(=O)c2ccccc2)c2ccccc21,22.6,34.7,62.2*,10.3,-0.9,.
CCOc1cc(/C=C(\C#N)c2[nH]nc(N)c2C#N)ccc1O,-2.9,5.1,-14.6,25.0,0.8,99.2*
CCN1CCN(c2cc(C)c3cc(NC(=O)c4ccc(OC)c(OC)c4)ccc3n2)CC1,2.7,-0.1,8.0,33.6,-28.7,.
COc1ccc(-c2cc(C(=O)Nc3ccc(Cl)cc3Cl)c3ccccc3n2)cc1OC,13.3,-11.7,31.0,13.2,11.1,-1.1
CCOc1cc(-c2nnc(NC(=O)C3=COCCO3)o2)cc(OCC)c1OCC,0.1,.,-7.6,23.8,-4.6,11.9
O=c1c2ccccc2cnn1CCOc1cccc(Br)c1,54.8,23.0,93.8*,-47.4,0.9,1.4
Cc1csc2nc(CSc3ccc(Cl)cc3)cn12,72.3,2.9,67.5*,22.7,5.9,92.4*
Cc1cccc(Nc2nc(-c3ccc(O)cc3O)cs2)n1,3.1,-3.4,36.9,.,-7.7,96.8*
Cc1ccc(C(=O)Nc2cc3ccccc3oc2=O)cc1,-72.0*,31.7,-74.9,12.5,-26.9,0.9
CC(=O)Nc1ccc(Nc2ccccc2)cc1,4.4,1.5,-0.8,11.5,-9.2,98.8*
COc1cc(/C=N\Nc2nc3ccccc3[nH]2)cc(OC)c1OC,346.5,59.9,437.0*,10.5,-27.6,98.8*
CC(O)CNC(=O)C1CCN(Cc2ccc(OCc3ccccc3)cc2)CC1 (configuration not stated),2.2,15.4,14.9,21.1,0.9,-7.6
CC(=O)Nc1cc[n+](C(C)C(=O)c2ccccc2)cc1 (configuration not stated),-67.8*,13.5,-76.0,23.5,0.3,-15.4
COc1ccc(/C=N/NC(=O)Cn2c(Cc3ccc(OC)c(OC)c3)nc3ccccc32)cc1OC,6.5,4.4,4.0,7.7,-6.3,-14.0
CCn1c(=O)cc(SCC(=O)Nc2ccc(Cl)cc2)c2ccccc21,32.1,-1.6,97.0*,0.8,-0.4,-7.1
Cc1cccc(NC(=O)CN2C(=O)N/C(=C/c3cc(C)n(C(C)C)c3C)C2=O)c1,-57.3*,5.0,-66.3,37.9,3.8,-5.0
COC(=O)c1ccc(-n2ccnc2)cc1,-7.0,32.5,-9.6,6.7,-5.8,-4.2
CCOP(=O)(NC(c1ccccc1)c1nc2ccccc2[nH]c1=O)OCC (configuration not stated),-4.9,60.8*,-0.9,20.9,-0.2,.
Cc1c(CCC(=O)O)c(=O)oc2cc3occ(-c4ccc(Cl)cc4)c3cc12,6.3,46.3,13.7,2.6,20.8,7.8
CCn1c(COc2cccc3cccnc23)nnc1SC(F)F,11.5,51.4,14.4,41.9,-3.5,1.6
Cc1ccccc1CSCC(=O)NCc1ccco1,3.7,-17.8,-11.4,13.2,9.0,88.4*
Cc1cc2nnc(SCC(=O)Nc3cc(S(=O)(=O)N4CCOCC4)ccc3Cl)n2c2ccccc12,7.0,-29.5,4.5,15.2,-1.0,.
